Assay results reported in ChEMBL document CHEMBL1149790, “Synthesis of some novel thiourea derivatives obtained from 5-[(4-aminophenoxy)methyl]-4-alkyl/aryl-2,4-dihydro-3H-1,2,4-triazole-3-thiones and evaluation as antiviral/anti-HIV and anti-tuberculosis agents” (Eur J Med Chem, 2008).
Values after ≈ are worked out from the molar mass of the structure shown. Active and inactive are the calls of the source. No cut-off for these calls is given here.

Assays:
Human alphaherpesvirus 1 [1] = assay: Antiviral activity against thymidine kinase deficient and acyclovir resistant HSV1 KOS in human HEL cells assessed as reduction of virus-induced cytopathogenicity; type: functional; settings: Human alphaherpesvirus 1, KOS
Procedure, shortened: (§1)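 Confluent cell monolayers (E6SM, HEL, HeLa or Vero, per line) inoculated with 100 CCID50 virus; 1 h adsorption, residual virus removed, then incubated with compound at 400, 200, 100 … µg/ml. Cytopathicity scored once complete in untreated virus controls; MIC = concentration inhibiting virus-induced cytopathicity.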

Sindbis virus = assay: Antiviral activity against Sindbis virus in african green monkey Vero cells assessed as reduction of virus-induced cytopathogenicity; type: functional; procedure, shortened: as §1
Human alphaherpesvirus 2 [2] = assay: Antiviral activity against HSV2 G in human HEL cells assessed as reduction of virus-induced cytopathogenicity; type: functional; settings: Human alphaherpesvirus 2, G; procedure, shortened: as §1
Human alphaherpesvirus 1 [3] = assay: Antiviral activity against HSV1 KOS in human HEL cells assessed as reduction of virus-induced cytopathogenicity; type: functional; settings: Human alphaherpesvirus 1, KOS; procedure, shortened: as §1
[4] = Cytotoxicity against human HeLa cells; type: cell-based
Procedure, shortened: (§2)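 Uninfected cell cultures exposed to test compounds alongside antiviral assays; minimum cytotoxic concentration (MCC) = concentration causing a microscopically detectable alteration of cell morphology.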

Vero = assay: Cytotoxicity against african green monkey Vero cells; type: cell-based; settings: chlorocebus sabaeus; procedure, shortened: as §2
[5] = Cytotoxicity against human E6SM cells; type: cell-based; settings: E6SM cells; procedure, shortened: as §2
Human alphaherpesvirus 1 [6] = assay: Antiviral activity against HSV1 KOS in human E6SM cells assessed as reduction of virus-induced cytopathogenicity; type: functional; settings: Human alphaherpesvirus 1, KOS; procedure, shortened: as §1
[7] = Cytotoxicity against human HEL cells assessed as reduction of cell growth; type: cell-based
Procedure, shortened: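 HEL cells; CC50 = compound concentration reducing cell growth by 50%.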

[8] = Cytotoxicity against human MT4 cells by MTT assay; type: cell-based
Procedure, shortened: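 Mock-infected MT-4 cells (6 × 10⁵ cells/ml) with serial five-fold compound dilutions in triplicate; MTT reduction read at 540 and 690 nm after 5 days, median OD of three wells; CC50 = concentration reducing OD540 of mock-infected control by 50%.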

Human betaherpesvirus 5 [9] = assay: Antiviral activity against human cytomegalovirus Davis infected HEL cells assessed as reduction in virus plaque formation; type: functional, organism-based; settings: Human betaherpesvirus 5, Davis
[10] = tested on: Mycobacterium tuberculosis; assay: Antitubercular activity against Mycobacterium tuberculosis H37Rv at 6.25 ug/ml by MABA assay; type: functional
Human betaherpesvirus 5 [11] = assay: Antiviral activity against human cytomegalovirus AD169 infected HEL cells assessed as reduction in virus plaque formation; type: functional, organism-based; settings: Human betaherpesvirus 5, AD169, HEL
Human respirovirus 3 = assay: Antiviral activity against Parainfluenza 3 virus in african green monkey Vero cells assessed as reduction of virus-induced cytopathogenicity; type: functional; procedure, shortened: as §1
[12] = Cytotoxicity against human HEL cells assessed as alteration of cell morphology; type: cell-based; procedure, shortened: as §2
[13] = tested on: Mammalian orthoreovirus 1; assay: Antiviral activity against Reo virus 1 in african green monkey Vero cells assessed as reduction of virus-induced cytopathogenicity; type: functional; procedure, shortened: as §1
[14] = tested on: Human immunodeficiency virus 1; assay: Antiviral activity against HIV1 3B in human MT4 cells assessed as protection against virus-induced cytopathogenicity by MTT assay; type: functional, organism-based; parameters: Activity: concentration or dose not given beside the values; settings: for IC50: Human immunodeficiency virus 1, 3B, MT4
Procedure, shortened: (§3)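 MT-4 cells at 6 × 10⁵ cells/ml infected with HIV-1 IIIB or HIV-2 ROD at 100–300 CCID50; compounds in serial five-fold dilutions, triplicate mock- and virus-infected wells. MTT viability read at 540 and 690 nm after 5 days, median OD of three wells; EC50 = 50% protection from viral cytopathic effect.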

[15] = tested on: Respiratory syncytial virus; assay: Antiviral activity against respiratory syncytial virus in human HeLa cells assessed as inhibition of virus-induced cytopathogenicity; type: functional; procedure, shortened: as §1
Coxsackievirus B4 [16] = assay: Antiviral activity against Coxsackie virus B4 in african green monkey Vero cells assessed as reduction of virus-induced cytopathogenicity; type: functional; settings: Enterovirus B; procedure, shortened: as §1
Human alphaherpesvirus 3 [17] = assay: Antiviral activity against TK+ VZV OKA infected HEL cells assessed as reduction in virus plaque formation; type: functional, organism-based; settings: Human alphaherpesvirus 3, OKA
Human alphaherpesvirus 2 [18] = assay: Antiviral activity against HSV2 G in human E6SM cells assessed as reduction of virus-induced cytopathogenicity; type: functional; settings: Human alphaherpesvirus 2, G; procedure, shortened: as §1
Coxsackievirus B4 [19] = assay: Antiviral activity against Coxsackie virus B4 in human HeLa cells assessed as inhibition of virus-induced cytopathogenicity; type: functional; settings: Enterovirus B; procedure, shortened: as §1
Punta Toro virus = assay: Antiviral activity against Punta Toro virus in african green monkey Vero cells assessed as reduction of virus-induced cytopathogenicity; type: functional; procedure, shortened: as §1
Human alphaherpesvirus 1 [20] = assay: Antiviral activity against thymidine kinase deficient and acyclovir resistant HSV1 KOS in human E6SM cells assessed as reduction of virus-induced cytopathogenicity; type: functional; settings: Human alphaherpesvirus 1, KOS; procedure, shortened: as §1
[21] = tested on: Vesicular stomatitis virus; assay: Antiviral activity against in Vesicular stomatitis virus in human HEL cells assessed as reduction of virus-induced cytopathogenicity; type: functional; procedure, shortened: as §1
[22] = tested on: Vesicular stomatitis virus; assay: Antiviral activity against in Vesicular stomatitis virus in human E6SM cells assessed as reduction of virus-induced cytopathogenicity; type: functional; procedure, shortened: as §1
[23] = tested on: Human immunodeficiency virus 2; assay: Antiviral activity against HIV2 ROD in human MT4 cells assessed as protection against virus-induced cytopathogenicity by MTT assay; type: functional, organism-based; parameters: Activity: concentration or dose not given beside the values; settings: for IC50: Human immunodeficiency virus 2, ROD, MT4; procedure, shortened: as §3
Human alphaherpesvirus 3 [24] = assay: Antiviral activity against TK- VZV 07/1 infected HEL cells assessed as reduction in virus plaque formation; type: functional, organism-based; settings: Human alphaherpesvirus 3, 07/1, HEL
[25] = tested on: Vesicular stomatitis virus; assay: Antiviral activity against vesicular stomatitis virus in human HeLa cells assessed as inhibition of virus-induced cytopathogenicity; type: functional; procedure, shortened: as §1

Structure (SMILES)	MIC (Human alphaherpesvirus 1 [1]) [µg/mL]	MIC (Sindbis virus) [µg/mL]	MIC (Human alphaherpesvirus 2 [2]) [µg/mL]	MIC (Human alphaherpesvirus 1 [3]) [µg/mL]	MCC [4] [µg/mL]	Activity (Vero)	MCC [5] [µg/mL]	MIC (Human alphaherpesvirus 1 [6]) [µg/mL]	CC50 [7] [µg/mL]	CC50 [8] [µg/mL]	EC50 (Human betaherpesvirus 5 [9]) [µg/mL]	EC50 (Human betaherpesvirus 5 [11]) [µg/mL]	MIC (Human respirovirus 3) [µg/mL]	MCC [12] [µg/mL]	MIC [13] [µg/mL]	Activity [14] [%]	IC50 [14] [µg/mL]	MIC [15] [µg/mL]	MIC (Coxsackievirus B4 [16]) [µg/mL]	EC50 (Human alphaherpesvirus 3 [17]) [µg/mL]	also measured
CCn1c(COc2ccc(NC(=S)Nc3ccccc3)cc2)n[nH]c1=S	> 80	> 80	> 80	> 80	400	>= 80 ug ml-1	400	> 80	> 50	31.9 (≈ 82.8 µM)	37 (≈ 96 µM)	41 (≈ 106 µM)	> 80	400	> 80	26.5	> 27.2	> 80	48 (≈ 125 µM)	29 (≈ 75.2 µM)	inhibition at 6.25 µg/mL [10]: 76%; MIC (Human alphaherpesvirus 2 [18]): > 80 µg/mL; MIC (Coxsackievirus B4 [19]): > 80 µg/mL; MIC (Punta Toro virus): > 80 µg/mL; MIC (Human alphaherpesvirus 1 [20]): > 80 µg/mL; MIC [21]: > 80 µg/mL; MIC [22]: > 80 µg/mL; Activity [23]: 25.5%; IC50 [23]: > 31.4 µg/mL; EC50 (Human alphaherpesvirus 3 [24]): 34 µg/mL (≈ 88.2 µM); MIC [25]: 80 µg/mL (≈ 208 µM)
C=CCNC(=S)Nc1ccc(OCc2n[nH]c(=S)n2CC=C)cc1	240 (≈ 664 µM)	> 80	240 (≈ 664 µM)	240 (≈ 664 µM)	400	400 µg/mL	> 400	240 (≈ 664 µM)	> 50	71.5 (≈ 198 µM)	77 (≈ 213 µM)	100 (≈ 277 µM)	> 80	> 400	> 80	3	> 66.5	> 80	48 (≈ 133 µM)	41 (≈ 113 µM)	inhibition at 6.25 µg/mL [10]: 59%; MIC (Human alphaherpesvirus 2 [18]): 240 µg/mL (≈ 664 µM); MIC (Coxsackievirus B4 [19]): > 80 µg/mL; MIC (Punta Toro virus): > 80 µg/mL; MIC (Human alphaherpesvirus 1 [20]): 240 µg/mL (≈ 664 µM); MIC [21]: > 400 µg/mL; MIC [22]: > 400 µg/mL; Activity [23]: 1%; IC50 [23]: > 69.7 µg/mL; EC50 (Human alphaherpesvirus 3 [24]): 46 µg/mL (≈ 127 µM); MIC [25]: > 80 µg/mL
Nc1ccc(OCc2n[nH]c(=S)n2-c2ccccc2)cc1	> 400	> 80	240 (≈ 804 µM)	> 400	> 400	400 µg/mL	> 400	> 400	> 50	> 125	> 100	> 100	> 80	> 400	> 80	2	> 125	> 400	48 (≈ 161 µM)	> 100	Activity [10]: inactive; MIC (Human alphaherpesvirus 2 [18]): 240 µg/mL (≈ 804 µM); MIC (Coxsackievirus B4 [19]): > 400 µg/mL; MIC (Punta Toro virus): > 80 µg/mL; MIC (Human alphaherpesvirus 1 [20]): > 400 µg/mL; MIC [21]: > 400 µg/mL; MIC [22]: > 400 µg/mL; Activity [23]: 2.5%; IC50 [23]: > 125 µg/mL; EC50 (Human alphaherpesvirus 3 [24]): > 100 µg/mL; MIC [25]: > 400 µg/mL
Cn1c(COc2ccc(NC(=S)Nc3ccccc3)cc2)n[nH]c1=S	> 80	> 80	> 80	> 80	> 400	400 µg/mL	400	> 80	> 50	≥ 87.8	49 (≈ 132 µM)	66 (≈ 178 µM)	> 80	400	> 80	3.5	> 98.9	> 400	> 80	33 (≈ 88.8 µM)	inhibition at 6.25 µg/mL [10]: 70%; MIC (Human alphaherpesvirus 2 [18]): > 80 µg/mL; MIC (Coxsackievirus B4 [19]): > 400 µg/mL; MIC (Punta Toro virus): > 80 µg/mL; MIC (Human alphaherpesvirus 1 [20]): > 80 µg/mL; MIC [21]: > 80 µg/mL; MIC [22]: > 80 µg/mL; Activity [23]: 6.5%; IC50 [23]: > 87.8 µg/mL; EC50 (Human alphaherpesvirus 3 [24]): 38 µg/mL (≈ 102 µM); MIC [25]: > 400 µg/mL
